Measured values taken from article PMC6044579 (ACS Omega, 2017).
pIC50: −log10 of the molar value. Where two headings read alike, the source gives them in different places.

Legend:
HT29 = assay: MTT assay, HT29 colorectal cancer cells; type: cell-based, human; conditions: read-out: anticancer activity (IC50) HT29
In short: (§1)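 ATCC-sourced human cells kept at 37 °C, 5% CO2, humidified air. Cells treated with test compound at various concentrations for 96 h; DMSO as control, cisplatin as positive control. MTT (0.4 mg mL–1) added for a further 4 h, medium aspirated, formazan dissolved in DMSO, absorbance read at 490 nm. IC50 taken as the concentration giving 50% growth inhibition.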

MRC-5 = assay: MTT assay, MRC-5 diploid fibroblasts; type: cell-based, human; conditions: read-out: anticancer activity (IC50) MRC-5
In short: as §1

HepG2 = assay: MTT assay, HepG2 liver carcinoma cells; type: cell-based, human
In short: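 HepG2 cells from ATCC, kept at 37 °C, 5% CO2, humidified air. Cells were exposed to the test compound at various concentrations, with DMSO as control, for 96 h. MTT (0.4 mg mL–1) was then added for 4 h. Medium was aspirated, formazan dissolved in DMSO, and absorbance read at 490 nm. IC50 was taken as the concentration giving 50% growth inhibition.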

[1] = Fluorescence spectra and quantum yield; type: physicochemical; conditions: for ε × Φ, fluorescent brightness / λem – λabs, Stokes shift / λem, emission wavelength / λex, best excitation wavelength: ethanol as the solvent; for Φ, quantum yield: ethanol, rhodamine as the reference
In short: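 Emission spectra recorded with xenon lamp excitation in 1.0 cm quartz cells at room temperature, excitation and emission slits 5.0 nm. Ethanolic compound solution (25 μg mL–1 before dilution) diluted in a 10 mL flask with buffer solutions, pH set with dilute HCl or NaOH, then equilibrated 2 min. Quantum yield in anhydrous ethanol from integrated emission relative to rhodamine 6G standard (5.0 μg mL–1 in anhydrous ethanol).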

A549 = assay: MTT assay, A549 cancerous alveolar epithelial cells; type: cell-based, human; conditions: read-out: anticancer activity (IC50) A549
In short: as §1

[2] = UV-vis absorption spectra; type: physicochemical; conditions: ethanol as the solvent
In short: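 Absorption spectra taken in 1.0 cm quartz cells in anhydrous ethanol at room temperature. Ethanolic compound solution (25 μg mL–1 before dilution) made up in a 10 mL volumetric flask and equilibrated 2 min before measurement.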

SGC7901 = assay: MTT assay, SGC7901 gastric carcinoma cells; type: cell-based, human; conditions: read-out: anticancer activity (IC50) SGC7901
In short: as §1

Cyclic voltammetry = type: physicochemical; conditions: anhydrous ethanol, 1.0 × 10^–4 M, Fc/Fc^+ internal standard
In short: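 Three-electrode cell: Pt foil working electrode, Pt wire counter electrode, Ag/AgCl reference. Fc/Fc+ couple served as internal standard.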

[3] = tested on: HepG2 liver carcinoma cells; assay: Clonogenic assay for long-term anticancer activity; type: cell-based, human; conditions: HepG2, 18 h exposure, colonies counted after 10 days
In short: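 HepG2 cells seeded at 2 × 10^5 per well and attached overnight, then exposed 18 h to test compound at 0.01, 0.1, 1 or 10 μM, with vehicle alone as control. Replated at 700 cells/well in triplicate and grown 10 days at 37 °C, 5% CO2. Washed in ice-cold PBS, fixed in cold methanol 20 min, stained with 0.5% methylene blue 30 min; colonies of >50 cells counted. IC50 estimated from mean treated/untreated colony ratio.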

[4] = Homo sapiens, HepG2, 96 h, read-out: anticancer activity (IC50) HepG2, MTT assay, liver carcinoma cells, 96 h incubation
[5] = read-out: anticancer activity (IC50) HepG2, MTT assay, liver carcinoma cells, 96 h incubation

Row | Structure (SMILES) | pIC50 (HT29; Homo sapiens, HT-29, 96 h) | pIC50 (MRC-5; Homo sapiens, MRC5, 96 h) | pIC50 (HepG2; [4]) | ε × Φ, fluorescent brightness [1] [mL mg^–1 cm^–1] | λem – λabs, Stokes shift [1] [nm] | λem, emission wavelength [1] [nm] | λex, best excitation wavelength [1] [nm] | Φ, quantum yield [1] | pIC50 (A549; Homo sapiens, A549, 96 h) | ε, absorption coefficient [2] [mL mg^–1 cm^–1] | λabs, maximal absorption wavelength [2] [nm] | pIC50 (SGC7901; Homo sapiens, SGC-7901, 96 h) | pIC50 (HepG2; [5]) | pIC50 (HT29; MTT assay, colorectal cancer cells, 96 h incubation) | pIC50 (MRC-5; MTT assay, diploid fibroblasts (normal cells), 96 h incubation) | pIC50 (A549; MTT assay, cancerous alveolar epithelial cells, 96 h incubation) | pIC50 (SGC7901; MTT assay, gastric carcinoma cells, 96 h incubation) | first onset of reduction (Cyclic voltammetry) [V] | reversible reduction wave (Cyclic voltammetry) [V] | IC50, colony-forming ratio [3] [µM]
1 | COc1ccc(C(=O)C2=C3NCCCCN3C3Oc4ccc(F)cc4C(=O)C3=C2)cc1 (centres unmarked) [3fc, 10-Fluoro-6-(4-methoxybenzoyl)-1,2,3,4,5,13a-hexahydro-8H-chromeno[3′,2′:5,6]pyrido-[1,2-a][1,3]diazepin-8-one] | 4.53 | 4.32 | 4.72 | 74.72 | 83.5 | 525.5 | 461.0 | 0.671 | 4.40 | 111.53 | 442.0 | 4.57 |  |  |  |  |  |  |  | 
2 | COc1ccc(C(=O)C2=C3NCCCCN3C3Oc4ccc(Br)cc4C(=O)C3=C2)cc1 (centres unmarked) [3fe, 10-Bromo-6-(4-methoxybenzoyl)-1,2,3,4,5,13a-hexahydro-8H-chromeno[3′,2′:5,6]pyrido-[1,2-a][1,3]diazepin-8-one] | 4.88 | 4.46 | > 5.00 | 37.33 | 82.5 | 526.0 | 470.0 | 0.329 | 4.56 | 113.48 | 443.5 | 4.87 | 5.02 |  |  |  |  |  |  | 
3 | N.N.[Cl][Pt][Cl] [DDP, Cisplatin, reference compound] |  |  |  |  |  |  |  |  |  |  |  |  | 5.52 | 4.84 | 5.09 | 5.08 | 5.64 |  |  | 
4 | COc1ccc(C(=O)C2=C3NCCCN3C3Oc4ccc(F)cc4C(=O)C3=C2)cc1 (centres unmarked) [3ac, 9-Fluoro-5-(4-methoxybenzoyl)-2,3,4,12a-tetrahydro-1H,7H-chromeno[3′,2′:5,6]pyrido-[1,2-a]pyrimidin-7-one] |  |  | < 4.00 |  | 79.0 | 519.5 | 464.0 | 0.476 | < 4.00 |  | 440.5 | < 4.00 |  |  |  |  |  |  |  | 
5 | COc1ccc(C(=O)C2=C3NCCCCN3C3Oc4ccc(Cl)cc4C(=O)C3=C2)cc1 (centres unmarked) [3fd, 10-Chloro-6-(4-methoxybenzoyl)-1,2,3,4,5,13a-hexahydro-8H-chromeno[3′,2′:5,6]pyrido-[1,2-a][1,3]diazepin-8-one] | 4.57 | 4.48 | 4.95 | 53.75 | 83.0 | 526.0 | 470.0 | 0.663 | 4.47 | 81.07 | 443.0 | 4.83 |  |  |  |  |  | −1.04 | −1.19 | 5.99
6 | COc1ccc(C(=O)C2=C3NCCCN3C3Oc4ccc(Cl)cc4C(=O)C3=C2)cc1 (centres unmarked) [3ad, 9-Chloro-5-(4-methoxybenzoyl)-2,3,4,12a-tetrahydro-1H,7H-chromeno[3′,2′:5,6]pyrido-[1,2-a]pyrimidin-7-one] | 4.57 | 4.46 | 4.51 | 23.23 | 80.0 | 520.0 | 449.0 | 0.464 | 4.46 | 50.07 | 440.0 | 4.73 |  |  |  |  |  |  |  | 
7 | COc1ccc(C(=O)C2=C3NCCCN3C3Oc4ccc(Br)cc4C(=O)C3=C2)cc1 (centres unmarked) [3ae, 9-Bromo-5-(4-methoxybenzoyl)-2,3,4,12a-tetrahydro-1H,7H-chromeno[3′,2′:5,6]pyrido-[1,2-a]pyrimidin-7-one] | 4.73 | 4.50 | 4.81 | 10.08 | 79.0 | 520.5 | 466.0 | 0.428 | 4.56 | 23.56 | 441.5 | 4.75 |  |  |  |  |  |  |  | 
